# Key:
# [1] = molecular target: T1, Sodium-dependent serotonin transporter (Homo sapiens, UniProt P31645); assay: Inhibition of [125I]RTI-55 binding to serotonin transporter (SERT) expressed in HEK cells; type: cell-based, HEK293
# Summary of the method: (§1)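 Membranes from transfected HEK 293 cells (lysed in 2 mM HEPES/1 mM EDTA, pelleted at 30000g, resuspended in 0.32 M sucrose), ~15 μg protein per tube. GF/C filtration, counting. Duplicate competition curves; IC50 converted to Ki by Cheng–Prusoff.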
# Target sequence in this assay (P31645 whole entry): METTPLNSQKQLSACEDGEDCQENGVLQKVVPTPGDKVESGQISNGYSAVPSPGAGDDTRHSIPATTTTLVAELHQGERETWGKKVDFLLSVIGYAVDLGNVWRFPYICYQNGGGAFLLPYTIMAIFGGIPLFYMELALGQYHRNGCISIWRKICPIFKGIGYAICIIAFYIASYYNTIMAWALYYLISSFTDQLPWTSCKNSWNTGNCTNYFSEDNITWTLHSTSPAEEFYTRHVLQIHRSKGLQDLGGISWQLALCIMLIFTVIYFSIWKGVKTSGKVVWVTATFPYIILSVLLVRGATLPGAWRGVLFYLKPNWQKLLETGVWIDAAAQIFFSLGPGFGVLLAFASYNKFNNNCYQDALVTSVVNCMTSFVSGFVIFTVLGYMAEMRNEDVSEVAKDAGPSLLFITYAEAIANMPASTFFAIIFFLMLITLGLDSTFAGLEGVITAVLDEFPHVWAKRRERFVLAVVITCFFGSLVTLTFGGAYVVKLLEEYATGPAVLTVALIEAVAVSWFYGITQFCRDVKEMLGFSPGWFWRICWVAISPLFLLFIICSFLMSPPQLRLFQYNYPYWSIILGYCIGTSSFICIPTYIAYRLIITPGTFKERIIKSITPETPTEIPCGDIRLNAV
# [2] = molecular target: T1, Sodium-dependent serotonin transporter; assay: Inhibition of [3H]- 5-HT uptake in HEK cells expressing serotonin transporter; type: functional, cell-based, HEK293
# Summary of the method: (§2)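 Confluent transfected HEK 293 cells washed in PBS, scraped and suspended. Suspension preincubated with drug 10 min at 25 °C in Krebs HEPES, then [3H]DA or [3H]5-HT (20 nM final) added for another 10 min. Ended by filtration onto GF/C filters presoaked in 0.05% poly(ethylenimine), counting. Six drug concentrations, triplicate; IC50 reported.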
# Target sequence in this assay (P31645 whole entry): as above
# [3] = molecular target: Monoamine transporters; serotonin & dopamine (Homo sapiens) (UniProt P31645+Q01959); assay: Selectivity ratio between serotonin and dopamine transporters; type: protein assay
# [4] = molecular target: T2, Sodium-dependent dopamine transporter (Homo sapiens, UniProt Q01959); assay: Ratio between [3H]DA reuptake and DAT binding; type: functional
# [5] = molecular target: T3, Sodium-dependent noradrenaline transporter (Homo sapiens, UniProt P23975); assay: Inhibition of [125I]RTI-55 binding to norepinephrine transporter (NET) expressed in HEK cells; type: cell-based, HEK293
# [6] = molecular target: Monoamine transporters; Norepinephrine & dopamine (Homo sapiens) (UniProt Q01959+P23975); assay: selectivity ratio between noradrenaline and dopamine transporter binding; type: protein assay
# [7] = molecular target: T2, Sodium-dependent dopamine transporter; assay: Inhibition of [3H]DA uptake in HEK cells expressing dopamine transporter; type: functional, cell-based, HEK293; summary of the method: as §2
# [8] = molecular target: T2, Sodium-dependent dopamine transporter; assay: Inhibition of [125I]RTI-55 binding at Dopamine transporter (DAT) expressed in HEK cells; type: cell-based, HEK293; summary of the method: as §1
# [9] = molecular target: T1, Sodium-dependent serotonin transporter; assay: Ratio between [3H]5-HT reuptake and SERT binding; type: functional
# Target sequence in this assay (P31645 whole entry, looked up): as the sequence (P31645 whole entry) above
# [10] = molecular target: T3, Sodium-dependent noradrenaline transporter; assay: Inhibition of [3H]- NE uptake in HEK cells expressing norepinephrine transporter; type: functional, cell-based, HEK293
# [11] = molecular target: T3, Sodium-dependent noradrenaline transporter; assay: Compound was tested for its affinity by the inhibition of [125I]RTI-55 binding at norepinephrine transporter (NET) transfected in HEK cells; type: cell-based, HEK293
# Summary of the method: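 Membranes from HEK 293 cells transfected with NET (lysed in 2 mM HEPES/1 mM EDTA, pelleted at 30000g, resuspended in 0.32 M sucrose), ~15 μg protein, preincubated with drug 10 min. Then [125I]RTI-55 (40–80 pM final) added in Krebs HEPES, 90 min at room temperature in dark. Filtration, counting. Competition in duplicate; IC50 converted to Ki by Cheng–Prusoff. Final DMSO 0.01%.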
# Chain of Monoamine transporters; Norepinephrine & dopamine (Homo sapiens) (P23975 whole entry, looked up): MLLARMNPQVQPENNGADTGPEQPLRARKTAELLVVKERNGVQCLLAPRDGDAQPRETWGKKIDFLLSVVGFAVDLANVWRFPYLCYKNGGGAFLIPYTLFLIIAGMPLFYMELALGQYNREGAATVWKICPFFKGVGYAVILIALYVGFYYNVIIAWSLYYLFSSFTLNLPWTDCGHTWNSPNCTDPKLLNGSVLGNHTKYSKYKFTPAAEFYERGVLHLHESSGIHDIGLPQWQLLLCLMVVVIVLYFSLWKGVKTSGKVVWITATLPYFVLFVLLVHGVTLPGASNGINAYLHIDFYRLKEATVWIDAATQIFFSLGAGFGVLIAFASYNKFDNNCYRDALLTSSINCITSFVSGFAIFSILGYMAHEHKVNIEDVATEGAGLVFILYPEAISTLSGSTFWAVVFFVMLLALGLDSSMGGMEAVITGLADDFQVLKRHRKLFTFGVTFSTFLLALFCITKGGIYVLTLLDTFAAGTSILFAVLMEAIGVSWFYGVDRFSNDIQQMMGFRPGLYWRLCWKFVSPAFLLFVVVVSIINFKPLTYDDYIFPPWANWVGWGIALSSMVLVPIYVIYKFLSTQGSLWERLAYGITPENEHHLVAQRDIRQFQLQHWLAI
# Chain of Monoamine transporters; Norepinephrine & dopamine (Homo sapiens) (Q01959 whole entry, looked up): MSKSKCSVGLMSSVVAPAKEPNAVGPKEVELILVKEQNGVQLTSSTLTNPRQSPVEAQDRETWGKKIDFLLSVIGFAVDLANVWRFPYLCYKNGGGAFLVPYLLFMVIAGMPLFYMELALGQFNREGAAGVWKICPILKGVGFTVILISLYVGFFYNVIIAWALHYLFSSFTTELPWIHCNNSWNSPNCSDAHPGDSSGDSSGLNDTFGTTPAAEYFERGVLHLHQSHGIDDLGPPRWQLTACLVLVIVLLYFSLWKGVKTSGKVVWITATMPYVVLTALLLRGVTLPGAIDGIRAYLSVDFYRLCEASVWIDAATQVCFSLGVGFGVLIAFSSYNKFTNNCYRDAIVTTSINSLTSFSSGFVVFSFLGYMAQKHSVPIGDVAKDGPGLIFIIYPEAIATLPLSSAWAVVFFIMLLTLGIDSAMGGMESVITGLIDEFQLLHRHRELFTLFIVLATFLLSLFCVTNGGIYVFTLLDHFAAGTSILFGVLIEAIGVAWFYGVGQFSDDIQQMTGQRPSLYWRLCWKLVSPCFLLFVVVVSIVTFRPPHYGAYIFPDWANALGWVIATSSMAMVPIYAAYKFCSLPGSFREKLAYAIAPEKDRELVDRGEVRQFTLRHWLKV
# T3 sequence (P23975 whole entry): as the sequence (P23975 whole entry, looked up) above
# Chain of Monoamine transporters; serotonin & dopamine (Homo sapiens) (P31645 whole entry, looked up): as the sequence (P31645 whole entry) above
# Chain of Monoamine transporters; serotonin & dopamine (Homo sapiens) (Q01959 whole entry, looked up): as the sequence (Q01959 whole entry, looked up) above
# T2 sequence (Q01959 whole entry): as the sequence (Q01959 whole entry, looked up) above
Ki [1] [nM],IC50 [2] [nM],Selectivity ratio [3],Ratio [4],Ki [5] [nM],Selectivity ratio [6],IC50 [7] [nM],Ki [8] [nM],Ratio [9],IC50 [10] [nM],SMILES,Ki [11] [nM]
351,1990,6.5,0.9,844,15.6,47,54,5.7,299,O=C(Cc1ccc(F)cc1)NCCNCCOC(c1ccc(F)cc1)c1ccc(F)cc1,–
550,1050,18.3,4,370,12.3,119,30,1.9,279,CN(CCOC(c1ccccc1)c1ccccc1)CCN(C)CCc1ccc(F)cc1,–
438,1700,3.6,1.9,30,0.2,237,122,3.9,143,CN(CCCc1ccccc1)CCCN(C)CCOC(c1ccccc1)c1ccccc1,–
1530,1700,4.7,1.1,194,0.6,349,322,1.1,210,CN(CCCN(C)CCc1ccccc1)CCOC(c1ccccc1)c1ccccc1,–
125,249,4.5,2.4,82,2.9,68,28,2,116,Fc1ccc(C(OCCNCCCNCCc2ccccc2)c2ccc(F)cc2)cc1,–
1150,1230,18.8,1.2,477,7.8,73,61,1.1,192,O=C(Cc1ccccc1)NCCCNCCOC(c1ccc(F)cc1)c1ccc(F)cc1,–
556,1300,10.3,1.5,604,11.2,80,54,2.3,399,O=C(Cc1ccccc1)NCCNCCOC(c1ccc(F)cc1)c1ccc(F)cc1,–
114,3940,0.1,> 1.7,7050,4.9,> 10000,1430,> 34.5,> 10000,O=C1CN(CCc2ccccc2)CCN1CCOC(c1ccc(F)cc1)c1ccc(F)cc1,–
770,> 10000,30.1,32.4,261,10.2,830,26,> 13,2600,CN(CCOC(c1ccc(F)cc1)c1ccc(F)cc1)CCN(C)CCOC(c1ccc(F)cc1)c1ccc(F)cc1,–
523,1140,10.3,1.8,545,10.7,90,51,2.2,205,O=C(CCc1ccccc1)NCCNCCOC(c1ccc(F)cc1)c1ccc(F)cc1,–
590,4500,1.2,2.7,1760,3.5,1380,510,7.6,> 10000,O=C(/C=C/c1ccc(Br)cc1)NCCNCCOC(c1ccc(F)cc1)c1ccc(F)cc1,–

SMILES,Ki [1] [nM],IC50 [2] [nM],Selectivity ratio [3],Ratio [4],Ki [5] [nM],Selectivity ratio [6],IC50 [7] [nM],Ki [8] [nM],Ratio [9],IC50 [10] [nM],Ki [11] [nM]
O=C1CN(CCOC(c2ccccc2)c2ccccc2)CCN1CCCc1ccccc1,5900,> 10,0.7,> 1.2,–,1,> 10,8200,> 1.7,> 10,5850
